Wee1 degr inh: inhibitors of human Wee1 degradation | HeLa Luc-Wee1K328M stability, luciferase luminescence; 100% = proteasome inhibitor MG132 effect | hit rate 1.2% among 220,000 | AID 1321 | P30291 | reporter increase, % at 5 µM;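 active = activation above the mean of all tested compounds plus 3 SD, set per screening run, cut at about 8.8% in these data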;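 also: cells exposed to compound for 20 h before luminescence read; 0% = DMSO alone and 100% = MG132 at 30 µM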
Target sequence (P30291 whole entry K328M): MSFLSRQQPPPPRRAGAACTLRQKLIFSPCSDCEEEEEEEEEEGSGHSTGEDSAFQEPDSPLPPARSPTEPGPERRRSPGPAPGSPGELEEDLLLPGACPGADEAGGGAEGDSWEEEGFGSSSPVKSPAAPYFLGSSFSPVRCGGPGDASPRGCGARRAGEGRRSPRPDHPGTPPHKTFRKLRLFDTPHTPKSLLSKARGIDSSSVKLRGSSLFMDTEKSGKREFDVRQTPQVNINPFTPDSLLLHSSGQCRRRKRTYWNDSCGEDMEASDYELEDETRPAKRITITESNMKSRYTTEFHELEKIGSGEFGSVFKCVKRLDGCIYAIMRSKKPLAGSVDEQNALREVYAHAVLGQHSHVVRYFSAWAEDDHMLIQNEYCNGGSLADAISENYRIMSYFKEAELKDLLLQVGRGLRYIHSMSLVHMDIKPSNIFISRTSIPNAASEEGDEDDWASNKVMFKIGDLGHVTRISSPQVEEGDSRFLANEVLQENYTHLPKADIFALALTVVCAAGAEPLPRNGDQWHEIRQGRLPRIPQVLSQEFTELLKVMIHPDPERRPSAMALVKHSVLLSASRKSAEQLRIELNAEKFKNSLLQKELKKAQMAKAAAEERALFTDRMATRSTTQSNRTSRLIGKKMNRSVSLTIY
14-3-3 Bad inh: disrupts binding of bovine 14-3-3 zeta to phospho-Bad peptide. P63103. TR-FRET 14-3-3zeta/Dy647-pBad peptide displacement, 1 h. inhibition, % at 21.7 µM. hit rate 0.71% among 220,000. AID 781;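 active = inhibition above about 70%, limit read from the data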;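 also: 0% = full 14-3-3 plus peptide FRET controls and 100% = background without 14-3-3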
Tb hexokinase: blocks Trypanosoma brucei hexokinase 1 activity; recombinant TbHK1, G6PDH-coupled NADH A340; inhibition, % at 10 µM; hit rate 0.11% among 220,000;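 active = inhibition of 50% or more in the single-dose primary screen; inactive = inhibition below 50%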
Hck-Nef inh: inhibitors of human Hck kinase activated by Nef; Recombinant Hck-YEEI plus Nef, Z-Lyte FRET kinase assay; hit rate 0.68% among 220,000; P08631; inhibition, % at 20 µM;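 active = Hck-Nef kinase inhibition above about 50%, limit read from the data; inactive = inhibition below that limit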;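 also: 0% = DMSO with Hck plus Nef and 100% = Hck alone without Nef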
MDM2 E3 inh: inhibitors of human Mdm2 E3 ubiquitin ligase; signal enhancement, % at 5 µM; AID 1230; cell-based MDM2 ubiquitination luciferase reporter, 2 h; 0 = plate control, 100 = twice control, blank-subtracted; hit rate 0.11% among 210,000;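 active = signal enhancement of 30% or more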;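 also: luminescence tracks abundance of the self-degrading MDM2-luciferase fusion protein; higher signal means inhibition of MDM2 E3 ligase activity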
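Test system: mammalian cells stably expressing self-ubiquitinating, self-degrading MDM2 E3–luciferase fusion; Amount: 2000 cells in each well; Medium: DMEM; Schedule: 4 h settle plus 2 h compound, 37 °C; Technique: SteadyLite luciferase luminescence after 15 min room-temperature reagent incubation; Benchmarks: plate control and blank wells.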
* hit, by the source's call; · = no result given; ! = not confirmed by another sample; [ ] = remark or other dose. Rows were chosen to be rich in hits. Some 2.7% of all compounds tested hit in one or more screens of this group.

SMILES	Wee1 degr inh	14-3-3 Bad inh	Tb hexokinase	Hck-Nef inh	MDM2 E3 inh
COc1ccc(NC(=O)CC2S/C(=N\c3nccs3)N(C)C2=O)cc1 (stereo not given)	-2	-7	-5	20	-9
O=C1C=C(c2ccc(Cl)cc2)OC2(CCCC2)O1	1	72*	-5	0	-6
O=S(=O)(c1ccccc1)N1CCCC1c1cccs1 (stereo not given)	10*	-5	-5	12	-9
Oc1ccc(/C=C/c2nc(-c3ccccc3O)n(-c3ccccc3)n2)cc1	-2	4	-16	3	-1
Cc1cccc(C)c1NC(=O)CN1C(=O)S/C(=C\c2cccn2-c2cccc(C(=O)O)c2)C1=O	2	1	-3	15	-23
Cn1c(-c2ccccc2)cc(=O)c2ccccc21	2	-5	-22	0	0
Cc1ccc(C=Nc2cc([N+](=O)[O-])ccc2C)s1	-3	-11	9	2	-7
CC(C)CC(=O)Nc1ccccc1N1CCCC1	1	3	-1	-1	-18
O=C(OCc1c(F)cccc1Cl)c1cnccn1	-3	0	5	2	-3
CCc1cc2c3c(c(=O)oc2cc1O)CCCC3	8	-2	-8	91*	-11
CCCc1cc(NCc2ccccn2)n2c(nc3ccccc32)c1C#N	1	-4	-3	2	-15
COc1cc(-c2nc3ccc4ccccc4c3c3c2CCC3)cc(OC)c1OC	2	71*	-4	2	-5
CCOc1c(C)cc(-c2ncccc2O)cc1C	-3	75*!	22	4	-3
C=CCn1c(SC(C)C#N)nc2sc(CC)cc2c1=O (stereo not given)	11*	-12	-2	28	0
COCCNc1cc(C)c(C#N)c2nc3ccccc3n12	1	-2	-6	70*	-10
COc1ccccc1C(C)NC(=O)CCOc1cccc(C)c1 (stereo not given)	0	-2	-2	17	-6
CCN(CC)CCOc1ncnc2c1oc1ccccc12	-2	4	-6	1	-20
O=C(Cn1cc(C(=O)c2ccco2)c2ccccc21)NC1CCCC1	3	12	-35	0	2
O=C(COC(=O)c1ccc(S(=O)(=O)N2CCCC2)cc1)NCc1ccco1	-1	4	9	13	-4
Fc1ccccc1NC(=S)N/N=C/c1ccccc1Br	11*	-3	-14	-2	·
COc1ccc(CCNc2nc(-c3sc(N)nc3C)cs2)cc1OC	0	-3	-12	7	-15
O=C(c1cccs1)N1CCN(CCCc2ccccc2)CC1	0	72*	-9	11	-10
CC(C)(C)c1cccc(Oc2nn[nH]n2)c1	-2	79*	1	-1	-4
CCN1C=C(C(=O)OC)C(c2cccc(OC)c2OC)C(C(=O)OC)=C1	-1	-4	-10	85*	0
CN(C)/C=C(/C(=O)c1ccc(Cl)cc1Cl)S(=O)(=O)c1ccccc1	9.6*	-10	-1	-1	-10
SMILES	Wee1 degr inh	14-3-3 Bad inh	Tb hexokinase	Hck-Nef inh	MDM2 E3 inh
CN1/C(=C/C2CC(=O)NC2=O)C(C)(C)c2ccccc21 (stereo not given)	13*	-9	-1	2	-2
Cc1cnc(NC(=O)c2ccc(OCC3CCCO3)cc2)s1 (stereo not given)	-4	2	7	59*	-62
CCCCn1c(NS(=O)(=O)c2ccccc2)c(S(=O)(=O)c2ccc(C)cc2)c2nc3ccccc3nc21	-1	15	6	66*	-20
CCOC(=O)C1(CCC(C)C)CC(CSc2nc3ccccc3[nH]2)OC1=O (stereo not given)	5	57	7	1	-7
N#Cc1cnc(N)c(Br)c1	11*	-14	-3	23	-20
Cc1ccc(NC(=O)CN2C(=O)S/C(=C\c3cc(C)n(-c4ccc(C(=O)O)cc4)c3C)C2=O)cc1	5	1	0	7	-6
CCN(CC)S(=O)(=O)c1cccc(C(=O)Nc2cccnc2)c1	3	9	-5	3	-2
O=C1CCC(c2ccccc2)N1C(=O)c1cccnc1 (stereo not given)	-2	7	-1	7	-1
COc1ccc(CCCc2nnc(SCc3nc4ccccc4c(=O)[nH]3)n2C)c(C)c1	0	1	-9	5	-2
COc1ccccc1N1CCN(CC(O)COc2c(OC)cccc2OC)CC1 (stereo not given)	1	28	1	-2	0
Cn1c(CNC(=O)c2ccco2)nnc1SCC(=O)N1c2ccccc2Sc2ccccc21	1	11	-7	-1	30*
NC(=O)c1ccc(Oc2ccc(C(N)=O)cc2)cc1	-1	-8	3	26	-19
COc1ccc(Nc2nc(=O)c3cc([N+](=O)[O-])ccc3s2)cc1	2	82*	-37	48	·
COc1ccc(S(=O)(=O)Nc2cc(Sc3ncn[nH]3)c(O)c3ccccc23)cc1	-2	87*[fluorescence artefact?]	15	22	7
Nc1c(C(=O)NCC2CCCO2)c2nc3ccccc3nc2n1-c1ccccc1 (stereo not given)	1	20	-18	55*	-9
COC(=O)/C(C#N)=C/c1c[nH]c2ccccc12	4	-7	-3	-1	-19
Cc1cc(NCCCN2CCOCC2)n2nc(C)c(-c3ccccc3)c2n1	-1	-7	-18	0	-9
Cn1ccnc1C1CCCCN1Cc1nc(-c2ccc3c(c2)OCO3)no1 (stereo not given)	1	-4	-6	-7	-21
COc1cc(/C=N/NC(=O)c2ccc(O)cc2)ccc1Oc1ccc([N+](=O)[O-])cn1	-1	8	-47	1	-16
O=C(NC(NC(=S)Nc1ccccc1C(=O)O)C(Cl)(Cl)Cl)c1cccc([N+](=O)[O-])c1 (stereo not given)	-1	73*	5	3	-8
CCOc1nnnc2c1sc1nc(N3CCOCC3)c3c(c12)CC(C)(C)OC3	4	·	0	1	·
O=c1oc2ccccc2cc1N1CCOCC1	9.3*	-5	18	5	-5
Cc1nnc(SCC(=O)Nc2nc(-c3ccc(F)cc3)cs2)[nH]c1=O	-4	4	6	9	-11
Cc1cc(F)ccc1S(=O)(=O)N1CCCOC1CNC(=O)C(=O)NCCc1c[nH]c2ccccc12 (stereo not given)	0	-1	2	0	3
O=C1N=c2ccccc2=C1c1sc(=S)n(-c2ccc(O)cc2)c1O	-1	21	-8	11	-9
SMILES	Wee1 degr inh	14-3-3 Bad inh	Tb hexokinase	Hck-Nef inh	MDM2 E3 inh
COc1ccc(-n2c(SCC(=O)Nc3cc(C(=O)O)ccc3C)nc3ccccc3c2=O)cc1Cl	-1	2	3	5	-6
COc1ccc(-c2cc(-c3nnc(COC(=O)c4ccncc4)o3)c3ccccc3n2)cc1OC	0	-25	-17	11	7
O=C(Nc1ccc2c(c1)OCO2)c1noc2c1CCCCC2	10*	10	-5	0	-8
O=C(Cn1cnc2ccccc2c1=O)Nc1nc2ccccc2s1	-1	-6	-2	23	-5
COc1ccc(Nc2nc(C(F)(F)F)nc(C)c2C#N)cc1	2	10	-2	3	-8
Cc1ccc2nc(-c3ccc(NC(=O)CSc4nccc(=O)[nH]4)cc3)sc2c1	3	-2	-6	-8	-19
